Results taken from ChEMBL document CHEMBL4052630, “Design, synthesis and evaluation of scutellarein-O-acetamidoalkylbenzylamines as potential multifunctional agents for the treatment of Alzheimer's disease” (Eur J Med Chem, 2017).
Active and inactive are the calls of the source. The calls are words filed in the database; no cut-off is given here.

What was measured:
[1] = Metal chelating activity assessed as inhibition of Cu2+ induced amyloid beta (1 to 42) aggregation at 25 uM after 24 hrs by ThT-based fluorometric method relative to control
Outline: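 Aβ1-42 (25 µM) with Cu2+ (25 µM, one equivalent) in 20 mM HEPES pH 6.6 with NaCl, incubated 24 h at 37 °C ± compound (25 µM). Then 5 µM thioflavin T in glycine-NaOH pH 8.5 was added and read at ex 446/em 490 nm. Triplicate. % inhibition relative to no-compound control.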

[2] = Antioxidant activity assessed as trolox equivalents of AAPH radical scavenging activity at 1 to 10 uM preincubated for 15 mins followed by AAPH addition measured every 60 sec for 90 mins by ORAC-FL assay; assay type: functional
Outline: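 ORAC-FL in 75 mM phosphate buffer pH 7.4. Compound at 1–10 µM with fluorescein (150 nM final), pre-incubated 15 min at 37 °C, then AAPH added (12 mM final). Fluorescence read every minute for 90 min, ex 485/em 535 nm. Curves normalised to the FL+AAPH blank. Trolox standard 1–8 µM. Duplicates, ≥3 independent assays. Results given as µM Trolox equivalent per µM compound.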

Acetylcholinesterase [3] = target: Acetylcholinesterase (Homo sapiens, UniProt P22303); test: Inhibition of human erythrocyte AChE using acetylthiocholine iodide as substrate after 15 mins by Ellman's method
Acetylcholinesterase (Homo sapiens, UniProt P22303), sequence (P22303 whole entry): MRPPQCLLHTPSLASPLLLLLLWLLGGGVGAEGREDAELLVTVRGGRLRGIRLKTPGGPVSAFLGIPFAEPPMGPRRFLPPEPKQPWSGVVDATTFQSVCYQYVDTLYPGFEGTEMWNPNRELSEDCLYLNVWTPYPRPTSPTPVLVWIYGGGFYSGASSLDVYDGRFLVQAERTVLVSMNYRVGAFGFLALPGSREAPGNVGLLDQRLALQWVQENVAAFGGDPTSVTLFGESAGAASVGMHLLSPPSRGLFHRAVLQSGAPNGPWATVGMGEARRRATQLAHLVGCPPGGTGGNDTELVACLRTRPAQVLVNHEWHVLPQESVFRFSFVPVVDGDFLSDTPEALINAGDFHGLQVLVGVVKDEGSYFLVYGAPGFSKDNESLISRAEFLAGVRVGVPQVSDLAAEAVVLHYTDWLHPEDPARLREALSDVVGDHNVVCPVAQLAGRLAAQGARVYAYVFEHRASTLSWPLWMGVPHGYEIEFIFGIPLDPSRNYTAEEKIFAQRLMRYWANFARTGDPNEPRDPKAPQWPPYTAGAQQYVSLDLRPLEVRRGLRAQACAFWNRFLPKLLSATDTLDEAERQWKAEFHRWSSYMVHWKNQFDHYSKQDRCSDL

[4] = Metal chelating activity assessed as compound-Cu2+ complex formation by measuring red shift at 37.5 uM after 30 mins by UV-vis spectrophotometric method
Outline: (§1)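 UV absorption scanned from 200 to 600 nm after 30 min at room temperature in methanol. Compound and each metal salt (CuCl2, ZnCl2, AlCl3, FeSO4) were at 37.5 µM final. Spectra compared with and without metal.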

PC-12 = test: Neuroprotective activity against H2O2 induced cell injury in rat PC12 cells assessed as increase in cell viability preincubated for 24 hrs followed by incubation with H2O2 for 2 hrs measured after 24 hrs by MTT assay; assay type: functional, cell-based
Outline: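 PC12 cells in phenol-red-free DMEM with 10% FCS, plated at 10^5 cells/well. Cells preincubated 24 h with compound (1.0 or 10.0 µM; dissolved in 2% DMSO, diluted in PBS), then exposed to H2O2 100 µM for 2 h. Medium replaced; viability assessed 24 h later by MTT (4 h, 37 °C), lysis in DMF/SDS, A590.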

Mus musculus [5] = test: Reversal of scopolamine-induced memory impairment in Kunming mouse assessed as step-down latency time at 7.33 mg/kg, po administered 60 mins prior to training trial followed by scopolamine challenge at 30 mins post dose measured 24 hrs after training trial by passive avoidance test; assay type: functional
Outline: (§2)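 Kunming mice, 18–22 g, six weeks old, either sex; 10 per group. Oral dosing 1 h before training (test compound 3.67, 7.33, 22 mg/kg; donepezil 5.0 mg/kg), scopolamine 3 mg/kg i.p. 30 min later. Training: 0.5 mA, 2 s foot shock on stepping off the block. Step-down latency measured 24 h later. Mean ± SEM.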

[6] = Solubility of the compound in DMEM in presence of 10% FBS; assay type: physicochemical
[7] = Metal chelating activity assessed as compound-Al3+ complex formation by measuring shift in maximum absorption wavelength at 37.5 uM after 30 mins by UV-vis spectrophotometric method; outline: as §1
[8] = target: Amyloid-beta precursor protein (Homo sapiens) (UniProt P05067); test: Inhibition of amyloid beta (1 to 42) (unknown origin) self-induced aggregation after 24 hrs by ThT-based fluorometric method
Amyloid-beta precursor protein (Homo sapiens), sequence (P05067 whole entry): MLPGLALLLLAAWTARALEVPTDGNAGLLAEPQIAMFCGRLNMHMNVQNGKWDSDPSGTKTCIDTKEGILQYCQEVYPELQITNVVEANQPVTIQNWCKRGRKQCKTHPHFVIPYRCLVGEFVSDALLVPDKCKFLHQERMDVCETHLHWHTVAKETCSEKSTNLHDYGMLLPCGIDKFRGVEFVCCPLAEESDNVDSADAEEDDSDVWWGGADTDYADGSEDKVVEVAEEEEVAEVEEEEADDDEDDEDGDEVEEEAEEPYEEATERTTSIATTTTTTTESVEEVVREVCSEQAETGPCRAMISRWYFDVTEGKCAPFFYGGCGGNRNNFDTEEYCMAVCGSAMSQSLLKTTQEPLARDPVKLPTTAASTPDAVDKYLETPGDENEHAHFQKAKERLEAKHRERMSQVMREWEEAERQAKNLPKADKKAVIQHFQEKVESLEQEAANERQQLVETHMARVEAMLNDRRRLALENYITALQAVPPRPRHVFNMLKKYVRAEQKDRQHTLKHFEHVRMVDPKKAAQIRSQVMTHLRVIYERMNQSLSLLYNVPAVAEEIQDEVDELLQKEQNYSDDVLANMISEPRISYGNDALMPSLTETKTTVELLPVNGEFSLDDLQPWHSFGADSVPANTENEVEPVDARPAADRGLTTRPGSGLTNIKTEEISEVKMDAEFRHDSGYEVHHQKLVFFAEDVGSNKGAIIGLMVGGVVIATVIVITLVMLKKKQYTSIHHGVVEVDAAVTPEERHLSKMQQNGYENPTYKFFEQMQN
Outline: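 Aβ1-42 (25 µM final) incubated 24 h at 37 °C with or without compound (1-50 µM) in 50 mM phosphate buffer pH 7.4. Thioflavin T (5 µM in glycine-NaOH pH 8.5) then added, fluorescence read at ex 446/em 490 nm. Inhibition = (1-IFi/IFc)×100 after background subtraction. Run in triplicate.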

[9] = Metal chelating activity assessed as disaggregation of Cu2+ induced amyloid beta (1 to 42) fibrils at 25 uM treated for 24 hrs post Cu2+ treatment for 24 hrs by ThT-based fluorometric method relative to control
Outline: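 Fibrils preformed from Aβ1-42 (25 µM) plus Cu2+ (25 µM) in 20 mM HEPES pH 6.6, 150 mM NaCl, 24 h at 37 °C. Compound (25 µM) then added for another 24 h at 37 °C. Thioflavin T (5 µM, glycine-NaOH pH 8.5) fluorescence read at ex 446/em 490 nm. Triplicate.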

[10] = target: Acetylcholinesterase (Electrophorus electricus) (UniProt O42275); test: Mixed type inhibition of electric eel AChE at 10 to 40 nM preincubated for 15 mins followed by varying levels of acetylthiocholine substrate addition by Lineweaver-Burk plot analysis
Acetylcholinesterase (Electrophorus electricus), sequence (O42275 24-633 limits assumed): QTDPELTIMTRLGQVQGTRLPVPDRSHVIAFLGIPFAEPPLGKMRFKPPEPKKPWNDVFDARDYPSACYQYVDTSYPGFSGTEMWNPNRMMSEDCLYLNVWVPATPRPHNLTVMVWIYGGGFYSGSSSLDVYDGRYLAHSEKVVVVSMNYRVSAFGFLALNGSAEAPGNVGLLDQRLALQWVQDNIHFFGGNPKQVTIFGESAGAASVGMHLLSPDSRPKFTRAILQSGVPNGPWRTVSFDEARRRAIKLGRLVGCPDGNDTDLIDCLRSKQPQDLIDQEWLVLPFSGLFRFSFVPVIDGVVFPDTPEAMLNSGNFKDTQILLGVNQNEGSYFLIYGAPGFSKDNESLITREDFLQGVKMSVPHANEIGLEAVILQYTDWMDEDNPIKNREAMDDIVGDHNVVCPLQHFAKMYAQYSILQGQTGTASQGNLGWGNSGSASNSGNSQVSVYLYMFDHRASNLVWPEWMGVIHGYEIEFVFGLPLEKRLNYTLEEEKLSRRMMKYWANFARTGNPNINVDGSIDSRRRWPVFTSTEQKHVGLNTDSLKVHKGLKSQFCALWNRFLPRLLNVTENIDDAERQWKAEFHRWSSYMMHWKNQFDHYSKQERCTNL
Outline: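 Electric eel AChE (10 µL of 0.5 U/mL) in 0.1 M phosphate pH 8.0 with DTNB, pre-incubated 15 min at 37 °C with three inhibitor concentrations. Acetylthiocholine added at 0.1–0.4 mM and hydrolysis read at 412 nm, with an inhibitor-free control. Lineweaver-Burk plots by weighted least squares; slopes replotted against inhibitor concentration.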

[11] = Metal chelating activity assessed as compound-Zn2+ complex formation by measuring shift in maximum absorption wavelength at 37.5 uM after 30 mins by UV-vis spectrophotometric method; outline: as §1
Acetylcholinesterase [12] = target: T1, Acetylcholinesterase (Rattus norvegicus, UniProt P37136); test: Inhibition of rat cortex homogenate AChE using acetylthiocholine iodide as substrate after 15 mins in presence of BuChE inhibitor iso-OMPA by Ellman's method
T1 sequence (P37136 whole entry): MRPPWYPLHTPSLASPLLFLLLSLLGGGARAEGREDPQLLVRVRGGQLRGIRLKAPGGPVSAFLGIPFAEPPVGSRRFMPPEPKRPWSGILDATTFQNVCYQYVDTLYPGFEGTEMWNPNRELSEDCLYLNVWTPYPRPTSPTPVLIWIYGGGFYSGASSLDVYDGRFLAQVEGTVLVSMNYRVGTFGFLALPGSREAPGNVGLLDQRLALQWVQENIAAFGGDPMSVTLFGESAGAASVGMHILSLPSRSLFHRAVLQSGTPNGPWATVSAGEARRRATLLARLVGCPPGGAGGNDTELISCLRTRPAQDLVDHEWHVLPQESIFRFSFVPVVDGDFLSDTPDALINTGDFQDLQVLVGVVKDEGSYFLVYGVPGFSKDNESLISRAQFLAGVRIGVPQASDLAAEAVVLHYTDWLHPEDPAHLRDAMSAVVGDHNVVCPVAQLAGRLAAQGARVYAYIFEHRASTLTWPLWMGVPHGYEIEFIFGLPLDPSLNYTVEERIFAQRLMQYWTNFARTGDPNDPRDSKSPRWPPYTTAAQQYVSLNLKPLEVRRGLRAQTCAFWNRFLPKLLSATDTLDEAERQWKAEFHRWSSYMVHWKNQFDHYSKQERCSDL

Mus musculus [13] = test: Reversal of scopolamine-induced memory impairment in Kunming mouse assessed as step-down latency time at 22 mg/kg, po administered 60 mins prior to training trial followed by scopolamine challenge at 30 mins post dose measured 24 hrs after training trial by passive avoidance test; assay type: functional; outline: as §2

## CCN(CCCCNC(=O)COc1ccc(-c2cc(=O)c3c(O)c(OC)c(OC)cc3o2)cc1)Cc1ccccc1OC
[1]
  inhibition: 43.4%
[2]
  Activity: 1.13 equiv
Acetylcholinesterase [3]
  IC50: 39 nM
[4]
  Activity: Active
PC-12
  Activity: Dose-dependent effect
Mus musculus [5]
  Time: 194.3 s
[6]
  solubility: Insoluble
[7]
  Activity: Active
[8]
  inhibition: Dose-dependent effect
[9]
  Activity: 66.3%
[10]
  inhibition: Active
[11]
  Activity: inactive
Acetylcholinesterase [12]
  IC50: 51 nM
Mus musculus [13]
  Time: 176.4 s
